TRPC6 activator: mouse TRPC6 channel activators, primary screen, cell-based, HEK293, membrane potential dye; HEK293-TRPC6 membrane potential dye fluorescence; hits give high values; B-score at 10 µM; hit rate 0.13% among 310,000;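 active = B-score of the integrated fluorescence ratio above library mean plus 3 SD, and starting fluorescence ratio within library mean plus 5 SD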;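 also: higher score means more depolarization so channel activation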
TRPC6 inh: mouse TRPC6 channel inhibitors, primary screen, cell-based, HEK293, membrane potential dye. Short transient receptor potential channel 6 (Mus musculus), Q61143. ACh-evoked depolarization; hits give low values. B-score at 10 µM. hit rate 1.1% among 310,000;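 active = B-score under library mean minus 3 SD, initial fluorescence not abnormally high, positive integrated signal ratio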;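 also: B-score derived from integrated fluorescence ratio over the kinetic read; more negative B-score means stronger inhibition of depolarization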
TRPC4 agonist: activators of mouse TRPC4 channel, primary screen, Fluo4 calcium, HEK293 TRPC4beta/mu-opioid cells; B-score at 10 µM; hit rate 0.49% among 310,000; Short transient receptor potential channel 4 (Mus musculus), Q9QUQ5; Fluo4 calcium fluorescence; hits give high values;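 active = B-score above 5 SD of library B-scores, and initial fluorescence ratio not above library mean plus 5 SD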;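 also: positive B-score marks a calcium rise read as TRPC4 activation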
Target sequence (Q9QUQ5 whole entry, looked up): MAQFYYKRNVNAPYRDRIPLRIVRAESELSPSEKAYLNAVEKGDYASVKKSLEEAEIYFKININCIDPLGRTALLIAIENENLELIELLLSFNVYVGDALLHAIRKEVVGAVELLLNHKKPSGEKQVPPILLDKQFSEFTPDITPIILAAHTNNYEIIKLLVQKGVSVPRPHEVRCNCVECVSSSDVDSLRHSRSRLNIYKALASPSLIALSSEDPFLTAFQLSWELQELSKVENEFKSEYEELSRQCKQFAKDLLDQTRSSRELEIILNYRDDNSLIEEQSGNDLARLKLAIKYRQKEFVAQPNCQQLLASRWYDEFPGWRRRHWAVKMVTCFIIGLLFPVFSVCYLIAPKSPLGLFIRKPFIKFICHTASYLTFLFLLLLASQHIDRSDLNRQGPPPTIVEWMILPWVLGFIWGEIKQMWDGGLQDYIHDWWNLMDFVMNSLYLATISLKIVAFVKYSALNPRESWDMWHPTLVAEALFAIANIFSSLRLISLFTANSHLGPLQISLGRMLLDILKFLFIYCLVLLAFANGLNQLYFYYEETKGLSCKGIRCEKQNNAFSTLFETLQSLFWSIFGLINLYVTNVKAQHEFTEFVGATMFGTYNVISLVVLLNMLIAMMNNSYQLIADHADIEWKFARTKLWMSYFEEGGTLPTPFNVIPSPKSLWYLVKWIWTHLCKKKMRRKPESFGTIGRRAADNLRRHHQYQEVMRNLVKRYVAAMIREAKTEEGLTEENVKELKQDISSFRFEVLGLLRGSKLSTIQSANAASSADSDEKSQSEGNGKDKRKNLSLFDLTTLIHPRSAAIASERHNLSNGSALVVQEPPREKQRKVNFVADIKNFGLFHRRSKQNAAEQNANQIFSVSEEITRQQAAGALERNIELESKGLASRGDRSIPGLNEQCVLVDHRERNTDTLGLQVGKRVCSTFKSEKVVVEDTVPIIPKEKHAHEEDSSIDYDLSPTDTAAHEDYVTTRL
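system = HEK293 cells stably co-expressing mouse TRPC4beta and mu-opioid receptor | schedule = Fluo4 dye loading 45 min at room temperature, 110 s recording | measure = B-scored integrated calcium fluorescence ratio | signal = Fluo4 calcium-sensitive dye fluorescence, kinetic, 1 Hz baseline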
Yeast superoxide: reduction of superoxide in aged yeast, primary screen, HTS. S. cerevisiae aged cells, superoxide DHE fluorescence; hits give low values. superoxide response (% of plate mean), % at 10 µM. hit rate 0.18% among 330,000. AID 2690, 2010;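 active = superoxide response under a set limit, about three screen SD below normal, cut at about 65% in these data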;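 also: yeast aged for seven days with compound at 30 °C before DHE staining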
TRPC4 inh: inhibitors of mouse TRPC4 channel, primary screen, Fluo4 calcium, HEK293 TRPC4beta/mu-opioid cells; AID 2247, 2010; Short transient receptor potential channel 4 (Mus musculus), Q9QUQ5; DAMGO-evoked Fluo4 calcium flux; hits give low values; B-score at 10 µM; hit rate 0.39% among 300,000;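 active = B-score over 3 SD under the library average, no early fluorescence shift, positive overall ratio signal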
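Assay system: HEK293 cells with stable TRPC4beta plus mu-opioid receptor expression. Dosing: single dose. Measured by: Fluo4 Ca2+ flux fluorescence. Also added: DAMGO in two steps, submaximal then maximal. Read-out: B score from integrated Fluo4 fluorescence ratio.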
TRPC4 potent: positive allosteric modulators of TRPC4, primary screen, cell-based, mouse TRPC4beta, HEK293 mu-opioid, Fluo-4 calcium; B-score at 10 µM; hit rate 0.42% among 310,000; Short transient receptor potential channel 4 (Mus musculus), Q9QUQ5; DAMGO EC20, Fluo-4 Ca2+ flux; hits give high values; AID 2227, 2009;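 active = B-score of calcium response area above 5 SD of library B-scores, with initial fluorescence ratio within 5 SD of library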
Hits are given with their value; . = inactive; / = no result shown. In the library only some 2.3% were active in any assay of this set; here they are far more common.

SMILES	TRPC6 activator	TRPC6 inh	TRPC4 agonist	Yeast superoxide	TRPC4 inh	TRPC4 potent
COc1ccc(CCNC(=O)CCCOc2cc(=O)n(C)c3ccccc23)cc1OC	.	.	.	.	.	.
O=C(Cn1cnc2ccc(Br)cc2c1=O)c1cccs1	.	.	.	.	.	.
Cc1cc(NC(=O)CN2CCc3ccccc3C2)nc2c1c(=O)oc1ccccc12	.	.	98	.	.	.
Cc1ccc2[nH]c(C(=O)Nc3ccc(F)cc3)cc2c1	.	.	.	.	.	.
CSc1nc(NCc2ccco2)c2c3c(sc2n1)CN(C)CC3	.	.	64	.	/	.
CCOc1cc(N2CCOCC2)c(OCC)cc1NC(=O)CN1C(=O)C2CC=CCC2C1=O (centres undefined)	.	.	.	.	.	.
COc1ccc(C(=O)N2CCN(C(=O)c3ccc(-c4ccccc4)cc3)CC2)cc1OC	.	.	.	.	.	.
Cc1ccc(SCCC(=O)NCCSCc2ccco2)cc1	.	.	.	.	.	.
COc1ccc(N2CCN(CCNC(=O)c3ccc(NC(=O)C4CCCO4)cc3)CC2)cc1 (centres undefined)	.	.	.	.	.	.
CN1CCN(CCCNC(=O)c2cc3c(-c4ccc(Cl)cc4)nn(C)c3s2)CC1	.	.	.	.	.	11
COC(=O)c1ccc(C2NC(=O)c3ccccc3O2)cc1 (centres undefined)	.	.	.	.	.	.
Cn1nnnc1SCC(=O)Nc1cc(S(=O)(=O)N2CCCC2)ccc1Cl	.	.	.	.	.	.
Cc1ccc(NC(=O)c2ccc(-n3cncn3)c([N+](=O)[O-])c2)cc1	.	.	.	.	.	.
CC(C)c1nnc(NC(=O)CCC(=O)N2CCN(Cc3ccccc3)CC2)s1	.	.	.	.	.	12
NC(=O)CCn1c(C(=O)c2cc(Cl)c(N)c(Cl)c2)c2ccccc2[n+]1[O-]	.	.	.	.	.	.
O=C(Nc1ccccc1-c1ccccc1)c1cnccn1	.	.	.	.	.	13
Cc1cc(C)c(C)c(S(=O)(=O)NCc2ccco2)c1C	.	.	.	.	.	26
CCn1c(N)[n+](CC(=O)Nc2ccc(SC(F)F)cc2)c2ccccc21	.	.	156	.	.	.
Cc1ccc(C)c2nc3sc(C(=O)O)cc3cc12	.	.	.	.	-7	.
COc1ccc(CNc2ccc(C)c(C)c2)c(OC)c1OC	.	.	.	.	.	.
Cc1ccc(S(=O)(=O)N2CCCOC2CNC(=O)C(=O)NCc2ccccn2)cc1 (centres undefined)	.	.	.	.	.	.
COc1cccc(-c2ncc3ccccc3c2COC(=O)c2ccccc2C(=O)O)c1	/	/	/	.	/	/
CN1CCN(CCOc2cccc(Cl)c2)CC1	.	.	.	.	.	14
Cc1ccc(NS(=O)(=O)c2ccc(C(=O)N3CC(C)OC(C)C3)cc2)cc1 (centres undefined)	.	.	53	.	.	.
Cc1ccc(C(=O)NC(=S)Nc2c(C)ccc3nsnc23)cc1	.	.	.	.	-5	.
CCN(CC)CCCNC(=O)c1cc2c(-c3ccc(Cl)cc3)nn(C)c2s1	.	.	72	.	.	16
C=C(c1ccc(O)cc1)c1ccc(O)cc1	.	.	.	.	-6	.
CCn1cc(CN2CCC(n3nccc3NC(=O)CCc3ccccc3)CC2)cn1	.	.	73	.	.	.
CCOc1ccc(C(=O)c2cnc3ccccc3c2N2CCN(CC)CC2)cc1	.	.	.	.	-5	.
CCCCN(C)CCNC(=O)C1CCN(S(=O)(=O)c2cccc3nsnc23)CC1	.	.	.	.	.	11
